≈ marks a conversion by molar mass, not a printed value.
How the values were obtained:
[1] = test system: HeLa; assay: Cytotoxicity against human HeLa cells assessed as cell survival after 72 hrs by MTT assay; type: functional, cell-based
In short: (§1)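 Cells seeded (HeLa 2000, MDA-MB-453 3000, others 5000 per well), treated 24 h later (K562 after 2 h). Five double-diluted final concentrations, 200–12.5 μM, from 10 mM DMSO stocks, in RPMI-1640 with 10% FBS, pH 7.2, 72 h. MTT 4 h at 37 °C, SDS added, A570 read next day. Survival relative to medium control; IC50 from survival curves; triplicate; cisplatin positive control.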

[2] = test system: A549; assay: Cytotoxicity against human A549 cells assessed as cell survival after 72 hrs by MTT assay; type: functional, cell-based; conditions: A549, 72 h; in short: as §1
[3] = Cytotoxicity against human Fem-X cells assessed as cell survival after 72 hrs by MTT assay; type: functional, cell-based; in short: as §1
[4] = test system: K562; assay: Cytotoxicity against human K562 cells assessed as cell survival after 72 hrs by MTT assay; type: functional, cell-based; conditions: K562, 72 h; in short: as §1
[5] = test system: MDA-MB-453; assay: Cytotoxicity against human MDA-MB-453 cells assessed as cell survival after 72 hrs by MTT assay; type: functional, cell-based; conditions: MDA-MB-453, 72 h; in short: as §1
[6] = test system: MRC5; assay: Cytotoxicity against human MRC5 cells assessed as cell survival after 72 hrs by MTT assay; type: cell-based; conditions: MRC5, 72 h; in short: as §1
[7] = test system: Staphylococcus aureus; assay: Antibacterial activity against Staphylococcus aureus ATCC 6538 after 24 hrs by microbroth double dilution method; type: functional; conditions: ATCC 6538, 24 h
In short: (§2)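 Microbroth double dilution in Mueller Hinton broth; compound stock 10 mg/mL in DMSO serially halved across rows. Wells inoculated with 10 μL culture at 10^6 cells/mL, incubated 37 °C for 24 h. Amikacin row as positive control, DMSO row as negative control. MIC taken as lowest concentration inhibiting bacterial growth.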

[8] = test system: Kocuria rhizophila; assay: Antibacterial activity against Kocuria rhizophila ATCC 9341 after 24 hrs by microbroth double dilution method; type: functional; conditions: ATCC 9341, 24 h; in short: as §2
[9] = test system: Bacillus subtilis; assay: Antibacterial activity against Bacillus subtilis ATCC 6633 after 24 hrs by microbroth double dilution method; type: functional; conditions: ATCC 6633, 24 h; in short: as §2
[10] = test system: Micrococcus luteus; assay: Antibacterial activity against Micrococcus luteus ATCC 4698 after 24 hrs by microbroth double dilution method; type: functional; conditions: ATCC 4698, 24 h; in short: as §2
[11] = test system: Micrococcus flavus; assay: Antibacterial activity against Micrococcus flavus ATCC 10240 after 24 hrs by microbroth double dilution method; type: functional; conditions: ATCC 10240, 24 h; in short: as §2
[12] = test system: Clostridium sporogenes; assay: Antibacterial activity against Clostridium sporogenes ATCC 19404 after 24 hrs by microbroth double dilution method; type: functional; conditions: ATCC 19404, 24 h; in short: as §2
[13] = test system: Escherichia coli; assay: Antibacterial activity against Escherichia coli ATCC 25922 after 24 hrs by microbroth double dilution method; type: functional; conditions: ATCC 25922, 24 h; in short: as §2
[14] = test system: Proteus hauseri; assay: Antibacterial activity against Proteus hauseri ATCC 13315 after 24 hrs by microbroth double dilution method; type: functional; conditions: ATCC 13315, 24 h; in short: as §2
[15] = test system: Salmonella enterica; assay: Antibacterial activity against Salmonella enterica ATCC 13076 after 24 hrs by microbroth double dilution method; type: functional; conditions: ATCC 13076, 24 h; in short: as §2
[16] = test system: Pseudomonas aeruginosa; assay: Antibacterial activity against Pseudomonas aeruginosa ATCC 9027 after 24 hrs by microbroth double dilution method; type: functional; conditions: ATCC 9027, 24 h; in short: as §2
[17] = test system: Candida albicans; assay: Antifungal activity against Candida albicans ATCC 10231 after 24 hrs by microbroth double dilution method; type: functional; conditions: ATCC 10231, 24 h
[18] = test system: Saccharomyces cerevisiae; assay: Antifungal activity against Saccharomyces cerevisiae ATCC 9763 after 24 hrs by microbroth double dilution method; type: functional; conditions: ATCC 9763, 24 h
[19] = test system: Aspergillus brasiliensis; assay: Antifungal activity against Aspergillus brasiliensis ATCC 16404 after 24 hrs by microbroth double dilution method; type: functional; conditions: ATCC 16404, 24 h
[20] = test system: Artemia salina; assay: Cytotoxicity in Brine shrimp assessed as nauplii mortality after 24 hrs; type: organism-based; conditions: in vivo
In short: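 Artemia salina eggs hatched in aerated tap water with dried yeast at 18–20 °C under illumination for 48 h, and freshly hatched nauplii were used. Compounds in DMSO (0.01–1 mg) were added to 950 µL artificial seawater containing 10–20 nauplii, with 5% final DMSO. After 24 h under illumination at room temperature, dead and surviving nauplii were counted and statistically analysed.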

Row | SMILES | IC50 [1] [µM] | IC50 [2] [µM] | IC50 [3] [µM] | IC50 [4] [µM] | IC50 [5] [µM] | IC50 [6] [µM] | MIC [7] [µM] | MIC [8] [µM] | MIC [9] [µM] | MIC [10] [µM] | MIC [11] [µM] | MIC [12] [µM] | MIC [13] [µM] | MIC [14] [µM] | MIC [15] [µM] | MIC [16] [µM] | MIC [17] [µM] | MIC [18] [µM] | MIC [19] [µM] | LC50 [20] [ppm]
1 | CC(C)[C@@H](NC1=CC(=O)C=C(C(C)(C)C)C1=O)C(=O)O | 96.5 | 154 | 24.6 | 57.8 | 133 | > 200 | 1120 (≈ 313 µg/mL) | 4480 (≈ 1250 µg/mL) | 2240 (≈ 626 µg/mL) | 1120 (≈ 313 µg/mL) | 2240 (≈ 626 µg/mL) | 2240 (≈ 626 µg/mL) | 1120 (≈ 313 µg/mL) | 4480 (≈ 1250 µg/mL) | 4480 (≈ 1250 µg/mL) | 2240 (≈ 626 µg/mL) | 563 (≈ 157 µg/mL) | 563 (≈ 157 µg/mL) | 2240 (≈ 626 µg/mL) | 574.9
2 | CC(C)(C)C1=CC(=O)C=C(NCC(=O)O)C1=O | 132 | > 200 | 34.3 | 85 | 171 | > 200 | 662 (≈ 157 µg/mL) | 2640 (≈ 626 µg/mL) | 1320 (≈ 313 µg/mL) | 662 (≈ 157 µg/mL) | 2640 (≈ 626 µg/mL) | 2640 (≈ 626 µg/mL) | 662 (≈ 157 µg/mL) | 2640 (≈ 626 µg/mL) | 2640 (≈ 626 µg/mL) | 662 (≈ 157 µg/mL) | 662 (≈ 157 µg/mL) | 662 (≈ 157 µg/mL) | 2640 (≈ 626 µg/mL) | 197.4
3 | CC(C)(C)C1=CC(=O)C=C(N[C@@H](Cc2ccccc2)C(=O)O)C1=O | 66.3 | 164 | 67.3 | 82.3 | 68 | > 200 | 480 (≈ 157 µg/mL) | 1910 (≈ 626 µg/mL) | 1910 (≈ 626 µg/mL) | 480 (≈ 157 µg/mL) | 1910 (≈ 626 µg/mL) | 1910 (≈ 626 µg/mL) | 480 (≈ 157 µg/mL) | 1910 (≈ 626 µg/mL) | 1910 (≈ 626 µg/mL) | 1910 (≈ 626 µg/mL) | 480 (≈ 157 µg/mL) | 119 (≈ 39 µg/mL) | 957 (≈ 313 µg/mL) | 196.8
4 | CC1=CCC[C@H]2[C@](C)(CC3=CC(=O)C=C(NCC(=O)O)C3=O)[C@@H](C)CC[C@]12C | 19.9 | 46.7 | 17.8 | 15.6 | 5.84 | 183 | 101 (≈ 39 µg/mL) | 811 (≈ 313 µg/mL) | 407 (≈ 157 µg/mL) | 101 (≈ 39 µg/mL) | 407 (≈ 157 µg/mL) | 407 (≈ 157 µg/mL) | 101 (≈ 39 µg/mL) | 811 (≈ 313 µg/mL) | 407 (≈ 157 µg/mL) | 407 (≈ 157 µg/mL) | 12.6 (≈ 4.86 µg/mL) | 100 (≈ 38.7 µg/mL) | 404 (≈ 156 µg/mL) | 487.1
5 | CC1=CCC[C@H]2[C@](C)(CC3=CC(=O)C(N4CCC[C@H]4C(=O)O)=CC3=O)[C@@H](C)CC[C@]12C | 36.2 | 49.2 | 39.6 | 35.4 | 60.6 | 96 | 91.5 (≈ 39 µg/mL) | 735 (≈ 313 µg/mL) | 183 (≈ 77.9 µg/mL) | 91.5 (≈ 39 µg/mL) | 183 (≈ 77.9 µg/mL) | 369 (≈ 157 µg/mL) | 91.5 (≈ 39 µg/mL) | 183 (≈ 77.9 µg/mL) | 183 (≈ 77.9 µg/mL) | 183 (≈ 77.9 µg/mL) | 23 (≈ 9.79 µg/mL) | 45.8 (≈ 19.5 µg/mL) | 735 (≈ 313 µg/mL) | 706.6
6 | CC1=CCC[C@H]2[C@](C)(CC3=CC(=O)C=C(N[C@@H](Cc4ccccc4)C(=O)O)C3=O)[C@@H](C)CC[C@]12C | 14.6 | 40.1 | 17.3 | 20.5 | 16.6 | > 200 | 10.3 (≈ 4.91 µg/mL) | 331 (≈ 157 µg/mL) | 20.6 (≈ 9.81 µg/mL) | 10.3 (≈ 4.91 µg/mL) | 82.1 (≈ 39.1 µg/mL) | 82.1 (≈ 39.1 µg/mL) | 10.3 (≈ 4.91 µg/mL) | 82.1 (≈ 39.1 µg/mL) | 20.6 (≈ 9.81 µg/mL) | 20.6 (≈ 9.81 µg/mL) | 164 (≈ 78.1 µg/mL) | 10.3 (≈ 4.91 µg/mL) | 1320 (≈ 626 µg/mL) | 96.7
7 | CC(C)(C)C1=CC(=O)C=C(NCCC(=O)O)C1=O | 47.1 | 171 | 28.4 | 67 | 94.1 | > 200 | 625 (≈ 157 µg/mL) | 2490 (≈ 625 µg/mL) | 2490 (≈ 625 µg/mL) | 1250 (≈ 313 µg/mL) | 2490 (≈ 625 µg/mL) | 1250 (≈ 313 µg/mL) | 1250 (≈ 313 µg/mL) | 2490 (≈ 625 µg/mL) | 2490 (≈ 625 µg/mL) | 2490 (≈ 625 µg/mL) | 626 (≈ 157 µg/mL) | 311 (≈ 78.1 µg/mL) | 2490 (≈ 626 µg/mL) | 833.2

— ChEMBL document CHEMBL3627646, “Synthesis and biological activity of amino acid derivatives of avarone and its model compound” (Bioorg Med Chem, 2015)
